Active and inactive are the calls of the source. The rule behind the calls is not given here.
Legend:
[1] = test system: NRK; test: Golgi-disturbing activity in golgi apparatus of rat NRK cells assessed as golgi fragmentation measured after 60 mins following drug washout by Hoechst 3342 staining-based immunofluorescence microscopy; assay type: functional, cell-based
[2] = test system: NRK; test: Golgi-disturbing activity in golgi apparatus of rat NRK cells assessed as golgi vesiculation after 60 mins by Hoechst 3342 staining-based immunofluorescence microscopy; assay type: functional, cell-based
Summary of the method: (§1)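 NRK cells grown in alpha MEM with 10% FCS, 2 mM glutamine and 25 mM Hepes pH 7.4 on coated coverslips. Compound at 30 µM working concentration (DMSO vehicle control) for 60 min at 37 °C. Cells then immunostained for mannosidase II with Alexa 594 secondary and Hoechst for nuclei, and scored by fluorescence microscopy at 60×.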

[3] = test system: NRK; test: Golgi-disturbing activity in golgi apparatus of rat NRK cells assessed as golgi fragmentation after 60 mins by Hoechst 3342 staining-based immunofluorescence microscopy; assay type: functional; summary of the method: as §1
[4] = Drug localization in golgi apparatus of rat NRK cells after 10 mins by immunofluorescence microscopy; assay type: ADME, cell-based
Summary of the method: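 Live NRK cells incubated with fluorescent probe for 10 min and imaged for Golgi-like perinuclear staining. For colocalization, cells were mildly fixed (2% formaldehyde, 90 s), immunostained for mannosidase II, then given probe at 25 μM for 30 min before mounting. Coumarin read at excitation 370 nm, emission 460 nm.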

[5] = test system: NRK; test: Golgi-disturbing activity in golgi apparatus of rat NRK cells assessed as partial golgi vesiculation after 60 mins by Hoechst 3342 staining-based immunofluorescence microscopy; assay type: functional, cell-based; summary of the method: as §1
[6] = test system: NRK; test: Golgi-disturbing activity in golgi apparatus of rat NRK cells assessed as reversible golgi fragmentation after 60 mins by Hoechst 3342 staining-based immunofluorescence microscopy; assay type: functional, cell-based
Summary of the method: (§2)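 After 1 h compound exposure (30 µM, 37 °C), NRK cells were either fixed directly or washed four times with PBS and kept in fresh complete medium at 37 °C (90 min per methods) before mannosidase II/Hoechst immunofluorescence to judge recovery of Golgi structure.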

[7] = test system: NRK; test: Golgi-disturbing activity in golgi apparatus of rat NRK cells assessed as reversible golgi vesiculation after 60 mins by Hoechst 3342 staining-based immunofluorescence microscopy; assay type: functional, cell-based; summary of the method: as §2
[8] = test system: NRK; test: Golgi-disturbing activity in golgi apparatus of rat NRK cells assessed as fusion of golgi membrane fusion with endoplasmic reticulum at 7 uM after 60 mins by Hoechst 3342 staining-based immunofluorescence microscopy; assay type: functional, cell-based
Summary of the method: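 Agent applied for 60 min at 37 °C, with a DMSO control. Golgi read by immunofluorescence: rabbit mannosidase II primary, Alexa Fluor 594 secondary, Hoechst DNA stain, 60× fluorescence microscopy.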

[9] = test system: NRK; test: Golgi-disturbing activity in golgi apparatus of rat NRK cells assessed as enhancement of nocodazole-induced golgi fragmentation after 60 mins by Hoechst 3342 staining-based immunofluorescence microscopy; assay type: functional, cell-based
Summary of the method: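 NRK cells were pretreated with nocodazole (30 µM) for 60 min, then given compound for a further 60 min. Golgi was visualized by mannosidase II immunofluorescence with Hoechst nuclear stain.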

[10] = test system: NRK; test: Golgi-disturbing activity in golgi apparatus of rat NRK cells assessed as golgi fragmentation after 60 mins by Hoechst 3342 staining-based immunofluorescence microscopy in presence of PKD inhibitor H89; assay type: functional, cell-based
Summary of the method: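 NRK cells were pretreated with H-89 (20 µM) for 30 min, then incubated with compound for 1 h at 37 °C. Golgi was read by mannosidase II immunofluorescence with Hoechst counterstain.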

[11] = test system: NRK; test: Golgi-disturbing activity in golgi apparatus of rat NRK cells assessed as transport of GFP-fused VSV G protein from endoplasmic reticulum to golgi after 60 mins by protein transport assay; assay type: functional, cell-based
Summary of the method: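 NRK cells were transfected with tsO45 VSV-G-GFP using FuGene 6 and held at 40 °C for 20 h to arrest VSV-G in the ER. They were treated with compound (30 µM working) or DMSO for 1 h, then moved to 20 °C for 2 h with cycloheximide. VSV-G entry into the Golgi was judged by fluorescence microscopy against the Golgi marker.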

[12] = test system: NRK; test: Golgi-disturbing activity in golgi apparatus of rat NRK cells assessed as transport of GFP-fused VSV G protein from fragmented golgi to plasma membrane after 60 mins by protein transport assay; assay type: functional, cell-based
Summary of the method: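 After transfection with tsO45 VSV-G-GFP, NRK cells were held at 40 °C for 20 h, then at 20 °C for 2 h with cycloheximide to hold VSV-G in the Golgi. Cells were then incubated with compound (30 µM working) or DMSO and shifted to 32 °C for 1 h. Arrival at the plasma membrane was imaged by fluorescence microscopy.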

[13] = test system: NRK; test: Golgi-disturbing activity in golgi apparatus of rat NRK cells assessed as microtubule depolymerization-associated golgi fragmentation after 60 mins by Hoechst 3342 staining-based immunofluorescence microscopy
[14] = test system: NRK; test: Golgi-disturbing activity in golgi apparatus of rat NRK cells assessed as complete golgi vesiculation without fusion with endoplasmic reticulum at 30 uM after 60 mins by Hoechst 3342 staining-based immunofluorescence microscopy; assay type: functional, cell-based; summary of the method: as §1
[15] = test system: NRK; test: Golgi-disturbing activity in golgi apparatus of rat NRK cells assessed as irreversible golgi fragmentation after 60 mins by Hoechst 3342 staining-based immunofluorescence microscopy; assay type: functional, cell-based; summary of the method: as §2
[16] = test system: NRK; test: Golgi-disturbing activity in golgi apparatus of rat NRK cells assessed as microtubule depolymerization-associated golgi fragmentation at 30 uM after 60 mins by Hoechst 3342 staining-based immunofluorescence microscopy; assay type: functional, cell-based; summary of the method: as §1

| SMILES | Activity [1] | Activity [5] | Activity [6] | further results |
| --- | --- | --- | --- | --- |
| CC1(C)CCC[C@]2(C)[C@@H](OC(=O)c3ccc(OCC4CC4)cc3OCC3CC3)CC[C@@H]12 | Active | – | – | Activity [2]: Active |
| C=C([C@H]1[C@H]2CC(=O)O[C@H]2O[C@@H]1COC(=O)Cc1cc(=O)oc2cc(N(C)C)ccc12)[C@H]1CC[C@H]2C(C)(C)CCC[C@]12C | – | – | – | Activity [3]: Active; Drug uptake [4]: Active |
| C=C([C@H]1[C@H]2CC(=O)O[C@H]2O[C@@H]1C(C)=O)C(C)(C)C | inactive | inactive | inactive | – |
| CC(=O)[C@H]1O[C@@H]2OC(=O)C[C@@H]2[C@H]1OCc1ccccc1 | inactive | inactive | inactive | – |
| CN(C)c1ccc2c(CC(=O)NCC#Cc3cc(C(=O)O[C@H]4CC[C@H]5C(C)(C)CCC[C@]45C)c(OCC4CC4)cc3OCC3CC3)cc(=O)oc2c1 | – | – | – | Drug uptake [4]: Active; Activity [2]: Active; Activity [7]: Active |
| C[C@H]1CCC/C=C/[C@@H]2C[C@H](O)C[C@H]2[C@H](O)/C=C/C(=O)O1 | – | – | – | Activity [8]: Active |
| C=C([C@@H]1[C@@H](OC(C)=O)O[C@@H]2OC(=O)C[C@@H]21)[C@H]1CC[C@H]2C(C)(C)CCC[C@]12C | – | – | – | Activity [9]: Active; Activity [10]: Active; Activity [11]: inactive; Activity [12]: Active; Activity [13]: Active |
| C=C([C@H]1[C@H]2CC(=O)O[C@H]2O[C@@H]1CO)[C@H]1CC[C@H]2C(C)(C)CCC[C@]12C | – | Active | Active | – |
| COc1ccc(C(=O)O[C@H]2CC[C@H]3C(C)(C)CCC[C@]23C)c(OC)c1 | – | – | Active | Activity [2]: Active |
| C=C1CCC[C@H]2[C@](C)(CC3=C(O)C(=O)C=C(OC)C3=O)[C@@H](C)CC[C@]12C | – | – | – | Activity [14]: Active; Activity [10]: inactive; Activity [15]: Active; Activity [3]: Active |
| CC(=O)O[C@H]1O[C@@H]2OC(=O)C[C@@H]2[C@H]1OCc1ccccc1 | inactive | inactive | inactive | – |
| C=C([C@H]1[C@H]2CC(=O)O[C@H]2O[C@@H]1C(C)=O)[C@H]1CC[C@H]2C(C)(C)CCC[C@]12C | – | Active | Active | – |
| C=C([C@@H]1[C@@H](OC(C)=O)O[C@@H]2OC(=O)C[C@@H]21)C(C)(C)C | inactive | inactive | inactive | – |
| COC(=O)Nc1nc2cc(C(=O)c3cccs3)ccc2[nH]1 | – | – | – | Activity [16]: Active |

Reference: ChEMBL document CHEMBL1157652, “Chemical biology studies on norrisolide” (Bioorg Med Chem, 2010)
